Source: PubChem BioAssay (several laboratories)
Sampled rows, rich in hits. Any-hit rate of the full collection: about 4.6%.
Wee1 degr inh – blocks degradation of human Wee1 kinase; P30291; reporter increase, % at 5 µM; HeLa Luc-Wee1K328M stability, luciferase luminescence; 100% = proteasome inhibitor MG132 effect; 220,000 tested, 1.2% active;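 active = activation above the mean of all tested compounds plus 3 SD, set per screening run, cut at about 8.8% in these data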;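 note: cells exposed to compound for 20 h before luminescence read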
NF-kB neuron act – NF-kB expression increase, human neuronal cells; NF-kB reporter expression; hits give high values; fold change at 12.5 µM; 190,000 tested, 1.6% active; AID 1239; in the data active = fold change above about 3.3
p97 ATPase inh – human p97 ATPase inhibition; 220,000 tested, 0.42% active; inhibition, % at 8 µM; AID 1481; recombinant p97 ATPase, Kinase-Glo ATP luminescence, 3 h; in the data active = inhibition above about 15%
APP 5'UTR act – APP 5'UTR luciferase reporter activation; SH-SY5Y APP 5'UTR luciferase reporter, luminescence; zero percent = DMSO vehicle wells; activation, % at 2 µM; 190,000 tested, 1% active; AID 1276;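 active = activation above a set limit, based on mean plus 3 SD of controls, cut at about 140% in these data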
Mdm2 ligase inh – blocks human Mdm2 ubiquitin ligase activity. signal enhancement, % at 5 µM. cell-based MDM2 ubiquitination luciferase reporter, 2 h; 0 = plate control, 100 = twice control, blank-subtracted. Q00987. 210,000 tested, 0.11% active. AID 1230;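 active = signal enhancement of 30% or more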;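 note: luminescence tracks abundance of the self-degrading MDM2-luciferase fusion protein; higher signal means inhibition of MDM2 E3 ligase activity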
Target sequence (Q00987 whole entry, looked up, the tested form may be a part): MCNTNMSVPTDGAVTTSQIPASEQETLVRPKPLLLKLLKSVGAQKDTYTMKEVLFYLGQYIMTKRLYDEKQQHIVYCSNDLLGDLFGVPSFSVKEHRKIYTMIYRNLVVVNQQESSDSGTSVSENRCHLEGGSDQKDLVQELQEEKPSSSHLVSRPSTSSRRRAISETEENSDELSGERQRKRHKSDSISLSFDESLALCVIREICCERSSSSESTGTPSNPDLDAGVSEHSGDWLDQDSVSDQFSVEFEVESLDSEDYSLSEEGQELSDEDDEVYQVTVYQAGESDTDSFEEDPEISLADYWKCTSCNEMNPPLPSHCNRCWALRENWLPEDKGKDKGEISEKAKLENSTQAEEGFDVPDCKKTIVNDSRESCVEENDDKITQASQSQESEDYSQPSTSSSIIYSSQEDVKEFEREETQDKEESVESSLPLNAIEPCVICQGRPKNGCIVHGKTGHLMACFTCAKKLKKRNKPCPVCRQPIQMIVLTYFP
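test system = mammalian cells stably expressing self-ubiquitinating, self-degrading MDM2 E3–luciferase fusion | quantity = 2000 cells/well | incubation = cell settling 4 h, compound treatment 2 h, both 37 °C | signal = luminescence with SteadyLite reagent, 15 min at room temperature | evaluation = % enhancement relative to plate controls after blank subtraction | benchmarks = plate controls and plate blanks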
STAT1 act – activators of IFN-gamma induced STAT1 signaling | NIH 3T3 STAT1-luciferase reporter, luminescence; 100% = IFN-gamma alone, no compound | activation (% of control), % at 5.5 µM | 200,000 tested, 2.6% active;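 active = activation above the screen-wide mean activation plus 3 SD, cut at about 130% in these data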
Hits are given with their value; 0 = inactive; - = not tested or not shown.

SMILES | Wee1 degr inh | NF-kB neuron act | p97 ATPase inh | APP 5'UTR act | Mdm2 ligase inh | STAT1 act
O=C(/C=C/Nc1ccccc1O)c1ccco1 | 0 | - | 0 | - | 0 | -
Cc1cccc(NC(=O)c2ccc(N3CCCCC3)c([N+](=O)[O-])c2)n1 | 0 | 5.2 | 0 | 159 | 0 | 144
CCn1c(C)cc(C=C2C(=O)c3ccccc3C2=O)c1C | 0 | 3.4 | 0 | 156 | 0 | 0
COc1cc(C=O)ccc1Oc1nc(Nc2ccc(F)cc2F)nc(N2CCOCC2)n1 | 0 | 0 | 0 | 0 | 0 | 0
CC1CC1C(=O)OCc1cc(=O)n2cc(Br)ccc2n1 (centres undefined) | 0 | 0 | 0 | 0 | 0 | 136
CCCCN1C(=O)/C(=C/C=C2\SCCN2C)SC1=S | 0 | 0 | 0 | 0 | 0 | 130
CC(C)Cn1c(-c2cccs2)nc2ccccc21 | 0 | 0 | 0 | 0 | 0 | 0
CCOc1ccc(NC(=O)c2oc3ccccc3c2NC(=O)CC)cc1 | 0 | 5.1 | 0 | 0 | 0 | 0
Nc1nonc1C(=O)N/N=C/c1cccc([N+](=O)[O-])c1 | 0 | 0 | 0 | 0 | 0 | 0
CS(=O)(=O)N1CCCC(C(=O)N2CCN(c3cccc(Cl)c3)CC2)C1 (centres undefined) | 0 | - | 0 | 0 | - | 0
O=C(/C=C/c1ccccc1)NC(=S)N1CCSCC1 | 0 | 0 | 0 | 0 | 0 | 0
CC(=O)/C(=N\Nc1ccccc1)Sc1cccc2cccnc12 | 0 | 0 | 0 | 0 | 0 | 0
O=C(Nc1ccc(N2CCOCC2)c2nonc12)C1CCCC1 | 0 | 0 | 0 | 0 | 0 | 0
O=C(N/N=C\c1ccc(Cl)s1)c1cccs1 | 0 | 0 | 0 | 0 | 31 | 0
COc1cc(C2Oc3ccccc3C=C2[N+](=O)[O-])cc(OC)c1OC (centres undefined) | 0 | - | 0 | - | 0 | -
CC(C)C(=O)Nc1ccc(-c2csc(-c3ccccc3)n2)cc1 | 0 | 0 | 0 | 0 | 0 | 142
CCc1nnc(NC(=S)Nc2ccccc2)s1 | 0 | 3.3 | 0 | 0 | 0 | 132
Cc1ccc(C(=O)COC(=O)c2cn(-c3ccccc3)nc2-c2ccccc2)cc1[N+](=O)[O-] | 0 | 0 | 0 | 0 | 0 | 0
c1ccc(-c2csc(NNC3=NCCCCC3)n2)cc1 | 0 | 0 | 0 | 0 | 0 | 131.9
Cc1cc(C)c(Nc2ncnc(N)n2)c(C)c1 | 0 | - | 0 | - | 0 | -
NC(=O)C1CCN(c2ncnc3c(-c4ccccc4)nsc23)CC1 | 0 | 0 | 0 | 0 | 0 | 138.6
CC(=O)Nc1ccc(NC(=O)c2cc(C)nn2-c2ccccc2)cc1 | 0 | 0 | 0 | 0 | 0 | 0
O=C(CCn1cccc1)Nc1ccc(OC(F)(F)F)cc1 | 0 | 0 | 0 | 0 | 0 | 0
COCCn1c(=S)[nH]c2cc(C(=O)N3CCc4ccccc43)ccc2c1=O | 11 | 0 | 0 | 0 | 0 | 0
CNc1nc(-c2ccc3c(c2)CCN3C(=O)c2ccccc2C)cs1 | 0 | 3.79 | 0 | 193.2 | 0 | 145.4
SMILES | Wee1 degr inh | NF-kB neuron act | p97 ATPase inh | APP 5'UTR act | Mdm2 ligase inh | STAT1 act
CCCOc1ccc(-c2cn3ccccc3n2)cc1[N+](=O)[O-] | 0 | 4.1 | 0 | 142 | 0 | 0
Cc1cccc(C(=O)O/N=C(\N)c2ccc(Br)cc2)c1 | 0 | 4 | 0 | 0 | 0 | 0
COC(=O)c1ccc(NC(=S)NNC(=O)c2ccccc2)cc1 | 0 | 0 | 0 | 0 | 0 | 0
COc1ccc(C(=O)OCc2csc(C)n2)c(O)c1 | 0 | 0 | 0 | 0 | 0 | 139
Fc1ccc(N/N=C/c2ccc(N3CCOCC3)cc2)c(F)c1 | 0 | 3.57 | 0 | 0 | 0 | 131.1
COC(=O)C1CCN(C(=O)COC(=O)[C@@H]2CC(O)CN2S(=O)(=O)c2ccc3c(c2)OCCO3)CC1 (some centres undefined) | 0 | 0 | 0 | 0 | 0 | 0
c1ccc2c(-c3csc(-c4ccncc4)n3)c[nH]c2c1 | 0 | 0 | 0 | 0 | 0 | 147
Cc1ccccc1SCCNC(=O)c1ccccc1Br | 0 | 0 | 0 | 0 | 0 | 0
O=C(CCc1nnc(-c2ccc(-c3ccccc3)cc2)o1)N1CCCCC1 | 0 | - | 0 | 0 | 0 | 0
C/C(CC(=O)Nc1ccc(N(C)C)cc1)=N\NC(=O)c1cnccn1 | 0 | 0 | 0 | 0 | - | 0
Cn1c(=O)c(-c2cc(=O)[nH][nH]2)c(O)c2ccccc21 | 0 | 0 | 0 | 0 | 0 | 0
Cc1cccc(CCNC(=O)CCCOc2cc(=O)n(C)c3ccccc23)c1 | 0 | 0 | 0 | 0 | 0 | 0
Nc1ccc(N=Nc2ccc(N)cc2)cc1 | 0 | 3.5 | 0 | 0 | 0 | 0
CN(Cc1ccccc1)CC(O)COc1ccc(CNCCCOc2cccnc2)cc1 (centres undefined) | 8.9 | 0 | 0 | 0 | 0 | 0
Cc1noc(/C=C/Nc2ccc(F)cc2F)c1[N+](=O)[O-] | 0 | 6.9 | 0 | 173 | 0 | 147
O=C(CSc1ncccn1)NCc1ccc(Cl)cc1 | 0 | 0 | 0 | 0 | 0 | 0
CCc1nc(Sc2nc(C)cc(C)n2)c2oc3ccccc3c2n1 | 0 | 4.3 | 0 | - | 0 | 0
Cc1nc(NC(=S)Nc2ccccc2)sc1C | 0 | 4.8 | 0 | 140 | 0 | 0
Cc1ccc(-c2c(C)sc(=NC(=O)c3ccco3)n2C)cc1 | 0 | 0 | 0 | 0 | 0 | 129
CN(CC1CCOCC1)C(=O)CC1C(=O)NCCN1Cc1cccc(Oc2ccccc2)c1 (centres undefined) | 0 | 0 | 0 | 0 | 0 | 0
Oc1c(C=Nc2ccccc2)sc2ccccc12 | 0 | 4.59 | 0 | 0 | 0 | 0
C/C(=C/C(=O)N1CCc2ccccc21)C(=O)O | 0 | 0 | 0 | 0 | 0 | 0
Oc1ccc(/C=N/Nc2nc(-c3ccc(Cl)cc3)cc(C(F)(F)F)n2)cc1 | 10 | 0 | 0 | 0 | 0 | 0
CN(C(=O)c1cc2ccccc2oc1=O)C1(C)CCS(=O)(=O)C1 (centres undefined) | 0 | 0 | 0 | 0 | 0 | 0
CC(C)NC(=O)CCn1c(=S)oc2ccccc21 | 0 | 0 | 0 | 0 | 0 | 0
SMILES | Wee1 degr inh | NF-kB neuron act | p97 ATPase inh | APP 5'UTR act | Mdm2 ligase inh | STAT1 act
CCOC(=O)N1CCN(C(=O)c2cc3c(s2)-c2ccc(Cl)cc2S(=O)(=O)C3)CC1 | 10.3 | 0 | 0 | 0 | 0 | 0
N/C(=N\OC(=O)Cc1cccs1)c1ccccc1 | 0 | 0 | 0 | 0 | 0 | 137.4
Cn1ncc2c(Nc3ccc([N+](=O)[O-])cc3)nc(Cl)nc21 | 0 | - | 0 | - | 0 | -
Cc1ccc(NC(=S)c2ccccc2)cc1 | 0 | 0 | 0 | 0 | 0 | 139
O=C(Nc1nnc(COc2ccc(Cl)cc2)s1)c1ccco1 | 9.8 | 0 | 0 | 0 | 0 | 0
O=C(CC1(O)C(=O)N(C/C=C/c2ccccc2)c2ccccc21)c1ccccn1 (centres undefined) | 0 | 3.75 | 0 | 0 | 0 | 0
O=C(O)CCC(=O)Nc1ccc(C(=O)OCC(=O)c2ccc(Cl)cc2Cl)cc1 | 0 | 0 | 0 | 0 | 0 | 0
COC(=O)/C=c1/sc2nc3ccccc3n2c1=O | 0 | 0 | 0 | 0 | 0 | 0
